Assay results as given in ChEMBL document CHEMBL1212770, “Molecular and biochemical characterization of the natural chromosome-encoded class A beta-lactamase from Pseudomonas luteola” (Antimicrob Agents Chemother, 2010).
≈ marks a conversion by molar mass, not a printed value. Calls of active or inactive are those of the source. The calls are words filed in the database; no cut-off is given here.

What was measured:
[1] = test system: Pseudomonas luteola; test: Antimicrobial activity against Pseudomonas luteola LAM expressing blaLUT-1 by Etest method; format: functional
[2] = test system: Pseudomonas luteola; test: Antimicrobial activity against Pseudomonas luteola expressing blaLUT-2 to blaLUT-6 by Etest method; format: functional
[3] = test system: Escherichia coli; test: Antimicrobial activity against Escherichia coli DH10B transfected with pBK-L3 expressing blaLUT-1 by Etest method; format: functional; conditions: K-12 DH10B
[4] = test system: Pseudomonas luteola; test: Antimicrobial activity against Pseudomonas luteola by disk diffusion method; format: functional
Summary of the method: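 Disk diffusion panel of 32 antimicrobial drugs tested on P. luteola clinical isolates and the type strain. Isolates were identified by API-20 NE and by sequencing of PCR-amplified rrs and rpoB.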

[5] = test system: Escherichia coli; test: Antimicrobial activity against Escherichia coli DH10B by Etest method; format: functional; conditions: K-12 DH10B
[6] = test system: Pseudomonas luteola; test: Antimicrobial activity against Pseudomonas luteola LAM expressing blaLUT-1 at 2:1 ratio of compound to clavulanic acid by Etest method; format: functional
[7] = test system: Pseudomonas luteola; test: Antimicrobial activity against Pseudomonas luteola expressing blaLUT-2 to blaLUT-6 at 2:1 ratio of compound to clavulanic acid by Etest method; format: functional
[8] = test system: Escherichia coli; test: Antimicrobial activity against Escherichia coli DH10B transfected with pBK-L3 expressing blaLUT-1 at 2:1 ratio of compound to clavulanic acid by Etest method; format: functional; conditions: K-12 DH10B
[9] = test system: Escherichia coli; test: Antimicrobial activity against Escherichia coli DH10B at 2:1 ratio of compound to clavulanic acid by Etest method; format: functional; conditions: K-12 DH10B
[10] = test system: Pseudomonas luteola; test: Antimicrobial activity against Pseudomonas luteola LAM expressing blaLUT-1 by Etest method in presence of 4 ug/ml clavulanic acid; format: functional
[11] = test system: Pseudomonas luteola; test: Antimicrobial activity against Pseudomonas luteola expressing blaLUT-2 to blaLUT-6 by Etest method in presence of 4 ug/ml clavulanic acid; format: functional
[12] = test system: Escherichia coli; test: Antimicrobial activity against Escherichia coli DH10B by Etest method in presence of 4 ug/ml clavulanic acid; format: functional; conditions: K-12 DH10B
[13] = test system: Escherichia coli; test: microbe, parasite or virus in culture; conditions: K-12 DH10B

SMILES	MIC [1] [µg/mL]	MIC [2] [µg/mL]	MIC [3] [µg/mL]	MIC [5] [µg/mL]	further results
CO/N=C(\C(=O)N[C@@H]1C(=O)N2C(C(=O)[O-])=C(C[N+]3(C)CCCC3)CS[C@H]12)c1csc(N)n1	0.5 (≈ 1.04 µM)	1 (≈ 2.08 µM)	0.5 (≈ 1.04 µM)	–	–
COc1cc(Cc2cnc(N)nc2N)cc(OC)c1OC	–	–	–	–	Activity [4]: inactive
Cn1nnnc1SCC1=C(C(=O)O)N2C(=O)[C@@H](NC(=O)[C@H](O)c3ccccc3)[C@H]2SC1	–	–	–	–	Activity [4]: inactive
O=C(N[C@H](CO)[C@H](O)c1ccc([N+](=O)[O-])cc1)C(Cl)Cl	–	–	–	–	Activity [1]: inactive
CC1(C)S[C@@H]2[C@H](NC(=O)[C@H](N)c3ccc(O)cc3)C(=O)N2[C@H]1C(=O)O [AMOXICILLIN]	4 (≈ 10.9 µM)	4 (≈ 10.9 µM)	128 (≈ 350 µM)	4 (≈ 10.9 µM)	MIC [6]: 1 µg/mL; MIC [7]: 1 µg/mL; MIC [8]: 4 µg/mL; MIC [9]: 4 µg/mL
C[C@H]1[C@H](NC(=O)/C(=N\OC(C)(C)C(=O)O)c2csc(N)n2)C(=O)N1S(=O)(=O)O [AZTREONAM]	2 (≈ 4.59 µM)	4 (≈ 9.19 µM)	2 (≈ 4.59 µM)	–	–
CO/N=C(\C(=O)N[C@@H]1C(=O)N2C(C(=O)O)=C(COC(C)=O)CS[C@H]12)c1csc(N)n1 [CEFOTAXIME]	1 (≈ 2.2 µM)	2 (≈ 4.39 µM)	1 (≈ 2.2 µM)	< 0.06	MIC [10]: 1 µg/mL; MIC [11]: 1 µg/mL; MIC [12]: < 0.06 µg/mL; MIC [13]: 0.06 µg/mL (≈ 0.132 µM)
CO[C@@]1(NC(=O)Cc2cccs2)C(=O)N2C(C(=O)O)=C(COC(N)=O)CS[C@@H]21 [CEFOXITIN]	32 (≈ 74.9 µM)	32 (≈ 74.9 µM)	4 (≈ 9.36 µM)	4 (≈ 9.36 µM)	–
